Reference: ChEMBL document CHEMBL5360668, “Discovery of Potent Allosteric DRP1 Inhibitors by Disrupting Protein-Protein Interaction with MiD49” (ACS Med Chem Lett, 2023)
In brackets after ≈: the same amount, converted by molar mass. Activity calls are given as the source filed them. No cut-off for these calls is given here.

Tests used:
[1] = Negative allosteric modulator activity at human N-terminal His-tagged DRP1-human C-terminal GST-tagged MiD49 protein protein interaction expressed in Escherichia coli BL21 (DE3) incubated for 90 mins by AlphaLISA assay
Summary of the method: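 AlphaLISA proximity assay. Glutathione donor and nickel chelate acceptor beads added, then 60 min at room temperature protected from light before signal read. Hits run as 11-point dose–response with TruHits counter-screen.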

[2] = Solubility of compound in PBS at pH 7.5; assay type: physicochemical
[3] = tested on: A549; assay: Inhibition of CCCP-induced mitochondrial morphology change in human A549 cells at 10 uM preincubated for 1 hr followed by CCCP stimulation for 3 hrs by Alexa Fluor 488/Hoechst 33342 staining based high-content imaging analysis; assay type: functional, cell-based; conditions: time 4.0 hrs
Summary of the method: (§1)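 A549 cells exposed to compound 1 h at 37 °C, then co-treated with CCCP (5 μM) a further 3 h at 37 °C. Cells fixed in paraformaldehyde and stained with anti-TOM20 primary and goat anti-mouse secondary. Mitochondrial morphology scored by high-content imaging with a supervised machine-learning classifier trained on control siRNA (normal), OPA1 siRNA (fragmented) and DRP1 siRNA (hypertubular) images.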

[4] = tested on: A549; assay: Inhibition of CCCP-induced mitochondrial fragmentation in human A549 cells preincubated for 1 hr followed by CCCP stimulation for 3 hrs by Alexa Fluor 488/568 and Hoechst staining based high-content imaging analysis; assay type: functional, cell-based; conditions: time 4.0 hrs; summary of the method: as §1
[5] = tested on: A549; assay: Inhibition of CCCP-induced mitochondrial fragmentation in human A549 cells at 0.37 to 3.3 uM preincubated for 1 hr followed by CCCP stimulation for 3 hrs by Alexa Fluor 488/568 and Hoechst staining based high-content imaging analysis; assay type: functional, cell-based; conditions: dose 0.37-3.3 µM, time 4.0 hrs; summary of the method: as §1

Row | IC50 [1] | Compound | also measured
1 | 3.6 µM | CCOc1cc(-c2ccccc2)nc2ccc(NC(=O)C(C)C)cc12 | –
2 | 12 µM | CC(C)C(=O)Nc1ccc2nc(-c3ccccc3)cc(-n3cccn3)c2c1 | –
3 | > 100 µM | CC(C)C(=O)Nc1ccc2nc(-c3ccccc3)cc(N3CCCC3=O)c2c1 | –
4 | 13 µM | CC(C)C(=O)Nc1ccc2nc(-c3ccccc3)cc(N3CCCCC3)c2c1 | –
5 | 0.14 µM | COc1ccc(-c2cc(N3CCC3)c3cc(NC(=O)C4COC4)ccc3n2)cc1 | –
6 | 0.29 µM | CC(C)C(=O)Nc1ccc2nc(-c3ccccc3)cc(N3CC(F)C3)c2c1 | –
7 | 4.3 µM | CCNc1cc(-c2ccccc2)nc2ccc(NC(=O)C(C)C)cc12 | –
8 | 11 µM | CC(C)C(=O)Nc1ccc2nc(-c3ccccc3)cc(N(C)C)c2c1 | –
9 | 0.12 µM | CC(C)C(=O)Nc1ccc2nc(-c3ccccc3)cc(N3CCC3)c2c1 | –
10 | 0.58 µM | CC1CN(c2cc(-c3ccccc3)nc3ccc(NC(=O)C(C)C)cc23)C1 | –
11 | 0.05 µM | Cc1ccc(-c2cc(N3CCC3)c3cc(NC(=O)C(C)C)ccc3n2)cc1 | solubility [2]: 11 µM (≈ 3.95 µg/mL)
12 | 22 µM | CC(C)C(=O)Nc1ccc2nc(-c3ccccc3)cc(N3CCOCC3)c2c1 | –
13 | 22 µM | CC(C)C(=O)Nc1ccc2nc(-c3ccccc3)cc(-n3ccnc3)c2c1 | –
14 | 0.29 µM | O=C(Nc1ccc2nc(-c3ccccc3)cc(N3CC(O)C3)c2c1)C1COC1 | –
15 | 0.1 µM | O=C(Nc1ccc2nc(-c3ccccc3)cc(N3CCC3)c2c1)C1COC1 | inhibition [3]: Active; inhibition [4]: Dose-Dependent Effect; solubility [2]: 281 µM (≈ 101 µg/mL); inhibition [5]: Active
16 | 0.45 µM | CC(C)C(=O)Nc1ccc2nc(-c3ccccc3)cc(N3CCCC3)c2c1 | –
